Compound activity deposited in PubChem by several laboratories.
VIM-2 inh: blocks Pseudomonas aeruginosa VIM-2 metallo-beta-lactamase | purified VIM-2, nitrocefin hydrolysis, epi-absorbance fluorescence | inhibition, % at 5.6 µM | 290,000 compounds, 0.89% hits;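 active = inhibition above the mean of all tested compounds plus 3 SD, cutoff set per screening run, cut at about 7.5% in these data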;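 note: red hydrolysis product quenches plate fluorescence so inhibitors raise well fluorescence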
HTR2A ag: mouse HTR2A agonism via beta-arrestin recruitment; CHO-K1 mHTR2A beta-arrestin complementation, luminescence; percent of 30 µM serotonin response; P35363; 360,000 compounds, 0.66% hits; activation, % at 7.6 µM;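 active = activation above a run cutoff, the mean activation of all tested compounds plus 3 SD, cut at about 14% in these data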
Target sequence (P35363 whole entry, looked up): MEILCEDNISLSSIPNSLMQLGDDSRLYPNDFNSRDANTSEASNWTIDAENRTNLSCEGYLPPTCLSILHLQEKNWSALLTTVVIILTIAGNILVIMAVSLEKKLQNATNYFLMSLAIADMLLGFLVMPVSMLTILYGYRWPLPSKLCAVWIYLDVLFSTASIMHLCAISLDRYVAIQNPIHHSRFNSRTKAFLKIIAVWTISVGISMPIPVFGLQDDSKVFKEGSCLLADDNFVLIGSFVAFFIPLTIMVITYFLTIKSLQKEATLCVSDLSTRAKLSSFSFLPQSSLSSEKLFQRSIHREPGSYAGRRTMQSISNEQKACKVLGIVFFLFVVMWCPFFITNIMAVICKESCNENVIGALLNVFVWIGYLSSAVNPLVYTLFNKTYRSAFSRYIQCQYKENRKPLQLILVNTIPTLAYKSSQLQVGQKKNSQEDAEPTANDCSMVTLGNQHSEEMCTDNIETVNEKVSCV
IMP-1 inhibitor: inhibitors of Pseudomonas aeruginosa IMP-1 metallo-beta-lactamase. purified IMP-1, nitrocefin hydrolysis, epi-absorbance fluorescence. inhibition, % at 5.6 µM. 290,000 compounds, 0.45% hits. AID 1556;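 active = inhibition above the mean plus 3 SD of all compounds in the same screening run, cut at about 4.5% in these data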
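Test system: recombinant IMP-1 enzyme, purified / Medium: HEPES buffer pH 7.1 with ZnSO4 and Brij 35 / Doses: single dose, 5.6 µM / Times: 25 °C, 15 min preincubation, 25 min reaction / Detection: Epi-absorbance via hydrolysed-nitrocefin quenching of white-plate fluorescence, 480/530 nm, EDTA stop / Evaluation: percent inhibition from optical density relative to buffer-blank wells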
dFosB act: activators of mouse delta FosB homodimer | P13346 | purified delta FosB, TAMRA-CDK5 oligo fluorescence polarization; percent of positive-control signal above neutral wells | activation, % at 25 µM | 340,000 compounds, 0.99% hits;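 active = mean activation above about 17%, with every replicate also reaching it, limit read from the data, passing the limit was not always enough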
Each line names hits and unclear results; the compound was inactive in the other large screens. Rows were chosen to be rich in hits. Some 2.5% of all compounds tested hit in one or more screens of this group.

N#Cc1cc(C(=O)c2ccccc2O)cn(-c2ccc(Cl)cc2)c1=O	IMP-1 inhibitor 5.4
CCOc1ccc(CNC2CCCCCCC2)cc1OC	none
CC1(c2ccc(F)cc2)OC(=O)c2c1ccc1ccccc21 (stereo not drawn)	none (no result: VIM-2 inh, IMP-1 inhibitor, dFosB act)
COC(=O)c1ccccc1NC1=C/C(=N\S(=O)(=O)c2cccs2)c2ccccc2C1=O	IMP-1 inhibitor 5.0
CCN(Cc1ccccc1)C(=O)COC(=O)c1cc(S(=O)(=O)Nc2ccccc2OC)ccc1O	none (no result: VIM-2 inh, IMP-1 inhibitor)
CN1CCN(c2ccc(C(=O)c3ccccc3)cc2[N+](=O)[O-])CC1	VIM-2 inh 8.3
Cc1ccccc1-n1c(SCC(=O)N2CCOCC2)nc(O)c(Cc2ccccc2)c1=O	IMP-1 inhibitor 5.2
CC1(Oc2cccc(C#N)c2)CCN(Cc2csc3ccccc23)C1 (stereo not drawn)	none (no result: VIM-2 inh, IMP-1 inhibitor, dFosB act)
CCC1NC(=O)c2cc3ccccc3cc2-n2c1nc1ccc(OC)cc1c2=O (stereo not drawn)	none (no result: VIM-2 inh, IMP-1 inhibitor, dFosB act)
CN(C)CCCN(C(=O)c1cc(Cl)sc1Cl)c1nc2cc3c(cc2s1)OCO3	none
Nc1nc(Nc2ccc(Cl)cc2)nc2ccccc12	none
CC(C)(C)c1ccc(OCC(=O)O/N=C(\N)c2ccncc2)cc1	none
CC(C)n1cc(C(N)=S)c(=O)n(Cc2ccccc2)c1=O	IMP-1 inhibitor 6.3
O=C1/C(=C/C=C/c2ccco2)SC(=S)N1NS(=O)(=O)c1ccccc1	none
CN(C)CCN(C(=O)c1ccc(S(=O)(=O)N(C)c2ccccc2)cc1)c1nc2cc3c(cc2s1)OCCO3	dFosB act 47.4
CCN1CCN(C(=O)C2=C(C(=O)O)CCCC2)CC1	IMP-1 inhibitor 13
CC(C)(c1ccccc1)c1ccc(OCCCNCCO)cc1	IMP-1 inhibitor 5.4
O=C(c1cccc([N+](=O)[O-])c1)c1ccc2[nH]c(=O)[nH]c2c1	IMP-1 inhibitor 28.8
CN1/C(=C\C(=O)COC(=O)Cn2nnc(-c3ccccc3)n2)C(C)(C)c2ccccc21	dFosB act 52
Cc1c(CC(=O)O)c(=O)oc2c(C)c(OCc3ccccc3Br)ccc12	IMP-1 inhibitor 6.9
Cc1ccc(C(=O)NN2C(=O)/C(=C/c3cn(C)c4ccccc34)SC2=S)cc1	none
COC(=O)C1=CN(c2ccc3c(c2)OCO3)C(N)=C(C#N)C1c1ccccc1 (stereo not drawn)	none (no result: VIM-2 inh, IMP-1 inhibitor, dFosB act)
O=C(CCNC(=O)c1ccc(Br)cc1)Nc1ccc(S(=O)(=O)N2CCOCC2)cc1	none (no result: VIM-2 inh, IMP-1 inhibitor)
N#Cc1ccccc1N1CCN(C(=O)c2ccc(NC(=O)c3ccc(Br)o3)cc2)CC1	none (no result: VIM-2 inh, IMP-1 inhibitor)
O=C(COC(=O)Cc1ccc(F)cc1)NC(=O)NC1CCCC1	none (no result: VIM-2 inh, IMP-1 inhibitor)
C#CCNC(=O)C1=C[C@H](C2CCCCC2)[C@@H](CCCO)[C@H](OCC)O1	none
CCCCN(CC)S(=O)(=O)N1CCC(C(=O)NCCCN2CCOCC2)CC1	IMP-1 inhibitor 6.6
CN(C)CCOc1ncnc2c1oc1ccccc12	none
Cc1n[nH]c(C)c1S(=O)(=O)N(CC(=O)N1CCc2ccccc21)c1ccc(C(C)C)cc1	dFosB act 50
Cc1[nH]nc(C(F)(F)F)c1N=NN1CCOCC1	none (no result: VIM-2 inh, IMP-1 inhibitor)
O=c1c2[nH]c3ccc(F)cc3c2ncn1CCCn1ccnc1	VIM-2 inh 8.0
N/C(CS(=O)(=O)c1ccccn1)=N\OC(=O)c1ccccc1Cl	none
Cc1ccccc1C(=O)NCCNC(=O)c1cnccn1	none
O=C(COC(=O)c1nn(CCO)c(=O)c2ccccc12)Nc1ccc(Cl)c(Cl)c1	none (no result: VIM-2 inh, IMP-1 inhibitor)
Cc1nn(-c2ccccc2)c(OC(=O)c2cccs2)c1S(=O)(=O)c1ccccc1	none
CNc1ccc(Br)cc(C(=O)/C=C/c2ccc3c(c2)OCO3)c1=O	IMP-1 inhibitor 9.2
CC(=O)OCCNc1cc(N2CCN(C)CC2)c2noc3c2c1C(=O)c1ccccc1-3	VIM-2 inh 8.2
CCOc1ccc(N(C(=O)c2ccc(S(=O)(=O)N3CCCC3)cc2)C2C=CS(=O)(=O)C2)cc1 (stereo not drawn)	none
C[C@@H]1CCCCCCCCC(=O)OCCN(C(=O)OC(C)(C)C)[C@H](C)CCCCCCCCC(=O)OCCN(C(=O)OC(C)(C)C)[C@H](C)CCCCCCCCC(=O)OCCN(C(=O)OC(C)(C)C)[C@H](C)CCCCCCCCC(=O)OCCN1C(=O)OC(C)(C)C	none (no result: VIM-2 inh, IMP-1 inhibitor)
Oc1c(Br)cc(/C=N/n2c(-c3ccccc3)n[nH]c2=S)c(Br)c1O	none (no result: HTR2A ag, dFosB act)
Cc1csc2nc3ccccc3c(=O)n12	VIM-2 inh 7.8
CC1=CC(=C(C#N)C#N)C=C(C)N1CCN1CCNCC1	dFosB act 19
O=C(CCN1C(=O)/C(=C/c2ccco2)SC1=S)Nc1ccc(C(=O)O)c(O)c1	none
COc1cc(OC)cc(-c2n[nH]c(=S)n2-c2ccc3c(c2)OCO3)c1	VIM-2 inh 8.7
CCCn1c(SCC(=O)NCc2ccc(Cl)cc2)n[nH]c1=O	none
Cc1ccc2oc(C(=O)NCc3ccccc3)cc(=O)c2c1	none
O=C(Nc1ncc2c(n1)-c1ccccc1CC2)c1ccc(Cl)cc1	IMP-1 inhibitor 24
C[C@@H](CN1C(=O)C(=O)NC[C@@H]1Cc1ccc(O)cc1)NC(=O)Cc1ccccc1	IMP-1 inhibitor 13
CCCOc1ccc(C(O)(CCN2CCCCC2)c2ccccc2OC)cc1 (stereo not drawn)	none
Cc1ccc(C(=O)CSC2=C(C#N)C(c3ccco3)C3=C(CC(C)(C)CC3=O)N2)cc1 (stereo not drawn)	IMP-1 inhibitor 5.5
COc1ccccc1NC(=O)COC(=O)CCc1ccc(S(=O)(=O)N2CCOCC2)cc1	none (no result: VIM-2 inh, IMP-1 inhibitor)
CCc1ccc(C(=O)C(C)OC(=O)c2cccc(S(=O)(=O)N3CCOCC3)c2)cc1 (stereo not drawn)	none (no result: VIM-2 inh, IMP-1 inhibitor)
Brc1ccc(-c2noc3c2-c2nc(C4CCCCC4)sc2CC3)cc1	none (no result: VIM-2 inh, IMP-1 inhibitor)
Cc1ccc(-c2nnc3c4ccccc4c(C)nn23)cc1S(=O)(=O)N1CCN(C)CC1	VIM-2 inh 12
CCN1/C(=C/c2ccc3cccc(C)c3[n+]2CC)Sc2ccccc21	dFosB act 66
Cc1ccc2c(c1)SC1=NC(c3ccccc3)(C(F)(F)F)NC(=O)N12 (stereo not drawn)	IMP-1 inhibitor 5.7 (no result: HTR2A ag, dFosB act)
COc1ccc(-c2n[nH]c(=S)n2-c2ccccc2C)cc1OC	none
O=C(/C=C/c1ccccc1)c1ccccn1	VIM-2 inh 9.1
COCc1cc(C)c(C#N)c(=S)[nH]1	none
Cc1ccc(C)c(OCCCC(=O)Nc2ccc(N3CCOCC3)cc2)c1	IMP-1 inhibitor 6.3 (no result: HTR2A ag, dFosB act)
Cc1ccc(-c2nn(-c3ccccc3)c3[nH]c(=O)c(CNCc4ccccc4)cc23)cc1	dFosB act 21.4
COc1ccc(C2CC(c3ccc(Cl)cc3)n3nc(N)nc3N2)cc1 (stereo not drawn)	IMP-1 inhibitor 5.0
COc1cc(OC)c2c(-c3ccccc3)cc(=O)oc2c1C(CCN1CCOCC1)c1ccc2c(c1)OCO2 (stereo not drawn)	none (no result: VIM-2 inh, IMP-1 inhibitor)
CN(Cc1ccco1)C(=O)CSc1nn2c(=O)c(C(C)(C)C)nnc2s1	none (no result: VIM-2 inh, IMP-1 inhibitor)
C[C@H]1CNC(=O)C(=O)N1C[C@H](Cc1ccc(O)cc1)NC(=O)CC12CC3CC(CC(C3)C1)C2	IMP-1 inhibitor 8.4
O=C(COc1ccc2c3c(c(=O)oc2c1)CCC3)N1CCCCC1	VIM-2 inh 12.0
COc1ccc2sc(N(CCCN(C)C)C(=O)c3ccc(C(=O)c4ccccc4)cc3)nc2c1	dFosB act 22 (no result: VIM-2 inh, IMP-1 inhibitor)
Cc1nc2nc(-c3cccs3)[nH]c2cc1Br	none (no result: VIM-2 inh, IMP-1 inhibitor)
